What all share (assay type): functional
For experiment [1], the system named is Mus musculus. The experiment is described as follows: In vivo anticonvulsant activity in male albino mice using the maximal electroshock seizure(MES) test upon intraperitoneal administration (exp-2). The conditions noted are these: ip. The method in brief:
(§1)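 Mice (18–25 g) received the test agent intraperitoneally as a suspension in 0.5% (w/v) methylcellulose in water. A 60-cycle alternating current at 50 mA was applied for 0.2 s, and protection meant abolition of the hindlimb tonic extensor component. The ED50 was determined at the time of peak effect in groups of at least eight mice. At least two doses fell between 100% and 0% protection, and the 95% confidence interval was calculated by Finney's method.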
In general terms: In the maximal electroshock model the usual endpoint is tonic extension of the hind limbs.

Experiment [2] relates to Mus musculus. The experiment in a line: In vivo anticonvulsant activity in male albino mice using the maximal electroshock seizure(MES) test upon intraperitoneal administration (exp-1). Particulars: ip. The method in brief: as §1
Experiment [3] deals with Mus musculus. The experiment is described as follows: In vivo anticonvulsant activity in male albino mice using the maximal electroshock seizure(MES) test upon intraperitoneal administration, expressed as logarithm of effective dose; value ranges from 2.63 to 3.12. Summed up:
as §1

The subject of experiment [4] is Mus musculus. The experiment is described as follows: In vivo anticonvulsant activity in male albino mice using the maximal electroshock (MES) test after intraperitoneal administration. Particulars: ip. The method in brief:
as §1

The test system of experiment [5] is Mus musculus. The experiment in a line: Anticonvulsant activity in mice following i.p. treatment and Maximal Electroshock Seizure (MES) test. The method in brief: (§2)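 Mice (18–25 g) received the compound ip as a suspension in 0.5% (w/v) methylcellulose in water. A 60-cycle alternating current of 50 mA was applied for 0.2 s. Protection was defined as abolition of the hindlimb tonic extensor component. […] ED50 and 95% confidence interval were calculated by Finney's methods.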

Experiment [6] has as its system Mus musculus. The experiment in a line: In vivo anticonvulsant activity in male albino mice using the maximal electroshock seizure(MES) test upon intraperitoneal administration, expressed as logarithm of effective dose. The method in brief:
as §1

Experiment [7] concerns Mus musculus. The experiment in a line: In vivo anticonvulsant activity in male albino mice using the maximal electroshock (MES) test after intraperitoneal administration; value ranges from 21.4-40.8. The conditions noted are these: ip.
Experiment [8] has as its system Mus musculus. The experiment in a line: In vivo anticonvulsant activity in male albino mice using the maximal electroshock (MES) test after intraperitoneal administration; value ranges from 457.7-715. Particulars: ip.
Experiment [9] has as its system Mus musculus. The experiment is described as follows: In vivo anticonvulsant activity in male albino mice using the maximal electroshock seizure(MES) test upon intraperitoneal administration; value ranges from 44.4 to 59.9. Particulars: ip.
The subject of experiment [10] is Mus musculus. The experiment is described as follows: In vivo anticonvulsant activity in male albino mice using the maximal electroshock seizure(MES) test upon intraperitoneal administration (exp 2). The conditions noted are these: ip. Summed up:
as §2

Experiment [11] deals with Mus musculus. The experiment in a line: In vivo anticonvulsant activity in male albino mice using the maximal electroshock seizure(MES) test upon intraperitoneal administration, expressed as logarithm of effective dose; value ranges from 2.58 to 3.06. Summed up:
as §1

Experiment [12] deals with Mus musculus. The experiment in a line: In vivo anticonvulsant activity in male albino mice using the maximal electroshock seizure(MES) test upon intraperitoneal administration (exp 1). The conditions noted are these: ip. Summed up: as §2
In experiment [13] the test system is Mus musculus. The experiment is described as follows: In vivo anticonvulsant activity in male albino mice using the maximal electroshock (MES) test after intraperitoneal administration; value ranges from 76.8-120. Particulars: ip. Summed up:
as §1

Experiment [14] concerns Mus musculus. The experiment is described as follows: In vivo anticonvulsant activity in male albino mice using the maximal electroshock seizure(MES) test upon intraperitoneal administration, expressed as logarithm of effective dose; value ranges from 2.08 to 2.60.
Experiment [15] has as its system Mus musculus. The experiment is described as follows: In vivo anticonvulsant activity in male albino mice using the maximal electroshock (MES) test after intraperitoneal administration; value ranges from 26.7-37.8. The conditions noted are these: ip.
Experiment [16] has as its system Mus musculus. The experiment in a line: In vivo anticonvulsant activity in male albino mice using the maximal electroshock seizure(MES) test upon intraperitoneal administration, expressed as logarithm of effective dose; value ranges from 2.10 to 2.63.
Experiment [17] relates to Mus musculus. The experiment in a line: In vivo anticonvulsant activity in male albino mice using the maximal electroshock seizure(MES) test upon intraperitoneal administration; value ranges from 34.9 to 45. The conditions noted are these: ip. The method in brief: as §1
In experiment [18] the test system is Mus musculus. The experiment is described as follows: In vivo anticonvulsant activity in male albino mice using the maximal electroshock seizure(MES) test upon intraperitoneal administration; value ranges from 51.9 to 68. The conditions noted are these: ip.
Experiment [19] concerns Mus musculus. The experiment is described as follows: In vivo anticonvulsant activity in male albino mice using the maximal electroshock seizure(MES) test upon intraperitoneal administration; value ranges from 62.5 to 91. Particulars: ip.
The subject of experiment [20] is Mus musculus. The experiment in a line: In vivo anticonvulsant activity in male albino mice using the maximal electroshock seizure(MES) test upon intraperitoneal administration, expressed as logarithm of effective dose; value ranges from 2.63 to 3.11.
Experiment [21] deals with Mus musculus. The experiment in a line: In vivo anticonvulsant activity in male albino mice using the maximal electroshock (MES) test after intraperitoneal administration (exp 1). Particulars: ip. Summed up:
as §2

The subject of experiment [22] is Mus musculus. The experiment is described as follows: In vivo anticonvulsant activity in male albino mice using the maximal electroshock (MES) test after intraperitoneal administration (exp 2). The conditions noted are these: ip. Summed up: as §2
The test system of experiment [23] is Mus musculus. The experiment is described as follows: In vivo anticonvulsant activity in male albino mice using the maximal electroshock seizure(MES) test upon intraperitoneal administration; value ranges from 75.4 to 101. The conditions noted are these: ip.
Experiment [24] relates to Mus musculus. The experiment is described as follows: In vivo anticonvulsant activity in male albino mice using the maximal electroshock seizure(MES) test upon intraperitoneal administration; value ranges from 74.3 to 99.1. The conditions noted are these: ip. Summed up:
as §2

The subject of experiment [25] is Mus musculus. The experiment is described as follows: In vivo anticonvulsant activity in male albino mice using the maximal electroshock seizure(MES) test upon intraperitoneal administration; value ranges from 14.6 to 41. Particulars: ip. Summed up: as §2
In experiment [26] the test system is Mus musculus. The experiment in a line: In vivo anticonvulsant activity in male albino mice using the maximal electroshock seizure(MES) test upon intraperitoneal administration. The conditions noted are these: ip. The method in brief: as §2

As to `CCC(NC(C)=O)C(=O)NCc1ccccc1` (stereo not drawn), the ED50 – broadly, the dose that gives a 50% effect, or the effect in half of the subjects – in the experiment on Mus musculus [1] is below 300 mg/kg; in the experiment on Mus musculus [2], above 100 mg/kg. For the same molecule, the “Log ED50” value in the experiment on Mus musculus [3] was determined as 3.12 uM kg-1.
In the experiment on Mus musculus [4], `CC(=O)NC(Nc1ccc(N)cc1)C(=O)NCc1ccccc1` (stereo not drawn) came in with an ED50 of 176 mg/kg. The “Log ED50” value in the experiment with Mus musculus [5] was 2.75 uM kg-1.
For the molecule `CC(=O)NC(C(=O)NCc1ccccc1F)c1ccco1` (stereo not drawn), the “Log ED50” value in the experiment on Mus musculus [6] worked out at 2.14 uM kg-1.
As to `CNC(C)C(=O)NCc1ccccc1` (stereo not drawn), it took a dose of 31.2 mg/kg to reach the 50% effect level in the experiment with Mus musculus [7] (ED50). Further, the “Log ED50” value with Mus musculus [5] was determined as 2.21 uM kg-1.
In the experiment with Mus musculus [8], `CC(=O)NC(C(=N)NOC(C)=O)C(=O)NCc1ccccc1` (stereo not drawn) showed an ED50 of 140 mg/kg. The “Log ED50” value with Mus musculus [5] is given as 2.66 uM kg-1.
As for `CC(=O)NC(C(=O)NCc1ccccc1)C1CCCO1` (stereo not drawn), the “Log ED50” value with Mus musculus [6] is on record as 2.27 uM kg-1. In the experiment with Mus musculus [9], this molecule came in with an ED50 of 51.7 mg/kg.
`C=CC(=O)NC(COC)C(=O)NCc1ccccc1` (stereo not drawn): the ED50 with Mus musculus [10] is below 300 mg/kg; with Mus musculus [12], above 100 mg/kg. In addition, the “Log ED50” value in the experiment with Mus musculus [11] was found to be 3.06 uM kg-1.
Take `CC(=O)NC(Nc1cccc(N)c1)C(=O)NCc1ccccc1` (stereo not drawn): in the experiment with Mus musculus [13], the 50% effect level (ED50) was put at a dose of 98.6 mg/kg. Besides, the “Log ED50” value in the experiment with Mus musculus [5] was 2.5 uM kg-1.
Turning to `CCC(C(=O)NCc1ccccc1)N(C)C(C)=O` (stereo not drawn), the 50% effective dose (ED50) is below 100 mg/kg in the experiment with Mus musculus [10] and above 30 mg/kg in the experiment with Mus musculus [12]. In the experiment with Mus musculus [14], the “Log ED50” value is 2.6 uM kg-1.
In the case of `CC(=O)NC(C(=O)NCc1ccccc1)n1cccn1` (stereo not drawn), the “Log ED50” value in the experiment on Mus musculus [5] turned out to be 1.78 uM kg-1.
Take `CC(=O)NC(C(=O)NCc1ccccc1)c1ccccn1` (stereo not drawn): in the experiment on Mus musculus [6], the “Log ED50” value is given as 1.58 uM kg-1.
`CC(=O)NC(C(=O)NCc1ccccc1)N1CC=CO1` (stereo not drawn) had an ED50 in the experiment with Mus musculus [15] of 31.4 mg/kg. For the same molecule, in the experiment on Mus musculus [5], the “Log ED50” value worked out at 2.05 uM kg-1.
Consider `CC(=O)N(C)C(C)C(=O)NCc1ccccc1` (stereo not drawn), for which the ED50 is below 100 mg/kg in the experiment with Mus musculus [1] and above 30 mg/kg in the experiment with Mus musculus [2]. In the experiment with Mus musculus [16], the “Log ED50” value is on record as 2.63 uM kg-1.
Regarding `CCCC(NC(C)=O)C(=O)NCc1ccccc1` (stereo not drawn), in the experiment on Mus musculus [6], the “Log ED50” value stood at 2.19 uM kg-1. For the same molecule, the ED50 in the experiment with Mus musculus [17] was 38.4 mg/kg.
Turning to `CC(=O)NC(=O)NCc1ccccc1`, in the experiment with Mus musculus [18], the 50% effect level (ED50) was put at a dose of 60.1 mg/kg. The “Log ED50” value with Mus musculus [6] turned out to be 2.5 uM kg-1.
Take `CC(=O)NC(C(=O)NCc1ccccc1)c1cnccn1` (stereo not drawn): the “Log ED50” value in the experiment with Mus musculus [6] worked out at 1.72 uM kg-1.
For the molecule `CC(=O)NC(C)C(=O)NCc1cccc(F)c1` (stereo not drawn), in the experiment with Mus musculus [6], the “Log ED50” value is 2.51 uM kg-1. In the experiment with Mus musculus [19], this molecule returned an ED50 of 77.3 mg/kg.
Consider `CC(=O)NC(C(=O)NCc1ccccc1)c1ncco1` (stereo not drawn), for which, in the experiment with Mus musculus [6], the “Log ED50” value is given as 1.58 uM kg-1.
Turning to `CC(=O)NC(C)C(=O)N(C)Cc1ccccc1` (stereo not drawn), the ED50 in the experiment on Mus musculus [10] is below 300 mg/kg; in the experiment on Mus musculus [12] it was above 100 mg/kg. Besides, in the experiment with Mus musculus [20], the “Log ED50” value is recorded as 3.11 uM kg-1.
Consider `CCC(NC)C(=O)NCc1ccccc1` (stereo not drawn), for which the ED50 in the experiment with Mus musculus [21] was above 30 mg/kg; in the experiment on Mus musculus [22], below 100 mg/kg. The “Log ED50” value in the experiment on Mus musculus [5] amounted to 2.69 uM kg-1.
The corresponding values for `CCCC(N)C(=O)NCc1ccccc1` (stereo not drawn) are above 30 mg/kg, below 100 mg/kg and 2.69 uM kg-1.
In turn, `CC(=O)NC(C(=N)S)C(=O)NCc1ccccc1` (stereo not drawn) yielded an ED50 in the experiment on Mus musculus [23] of 86.2 mg/kg. Further, in the experiment on Mus musculus [6], the “Log ED50” value was found to be 2.51 uM kg-1.
For `CC(=O)NC(C(=O)NCc1ccccc1)c1nccs1` (stereo not drawn), in the experiment with Mus musculus [6], the “Log ED50” value worked out at 1.62 uM kg-1.
Consider `CCN(C(C)=O)C(C)C(=O)NCc1ccccc1` (stereo not drawn), for which, in the experiment on Mus musculus [6], the “Log ED50” value is 2.53 uM kg-1. The ED50 in the experiment with Mus musculus [24] worked out at 85 mg/kg.
On to `CN1CSCC1C(=O)NCc1ccccc1` (stereo not drawn), for which the ED50 with Mus musculus [25] was determined as 29.1 mg/kg. The “Log ED50” value with Mus musculus [6] is reported as 2.09 uM kg-1.
As for `CC(=O)NCC(C)C(=O)NCc1ccccc1` (stereo not drawn), the “Log ED50” value in the experiment with Mus musculus [6] is reported as 3.06 uM kg-1. Besides, in the experiment on Mus musculus [26], the ED50 was determined as 270 mg/kg.
Regarding `CC(=O)NC(C(=O)NCc1ccccc1)c1ccsc1` (stereo not drawn), the “Log ED50” value with Mus musculus [6] is reported as 2.48 uM kg-1.
The same measure, in the same setting: for `CC(=O)NC(C(=O)NCc1ccccc1)c1ccc(C)o1` (stereo not drawn) the value was 1.83 uM kg-1.
Consider `CC(=O)NC(C)C(=O)NCCCc1ccccc1` (stereo not drawn), for which the 50% effect level in the experiment on Mus musculus [4] (ED50) was put at a dose of 87.6 mg/kg. The “Log ED50” value in the experiment with Mus musculus [5] turned out to be 2.55 uM kg-1.
For the molecule `CC(=O)NC(C)C(=O)NCc1ccccc1` (racemic), the “Log ED50” value with Mus musculus [6] is 2.54 uM kg-1.
